Screening data from PubChem.
A selection: hits, their analogues and other compounds. The true share with any hit is near 3.2%.
DENV2 CPE: inhibitors of DENV2 cytopathic effect, primary screen, cell-based, plate reader, single concentration. DENV2-infected cells, cytopathic effect rescue. CPE inhibition, % at 9.99 µM. hit rate 1.7% among 350,000. AID 651640, 2012; in the data active = CPE inhibition above about 20%, passing the limit was not always enough; tested in BHK-21 cells;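 also: 0% = median of neutral control wells and 100% = median of positive control wells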
S100A4 MyoIIA: inhibitors of S100A4-myosin IIA peptide binding, primary screen, biochemical, fluorescence polarization, TAMRA-MyoIIA peptide; Protein S100-A4 (Homo sapiens), P26447; inhibition, % at 10.7 µM; hit rate 0.14% among 360,000; AID 652163, 2013;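 active = mean inhibition of at least 70% across replicates, with every replicate also reaching that level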
Target sequence (P26447 whole entry, looked up): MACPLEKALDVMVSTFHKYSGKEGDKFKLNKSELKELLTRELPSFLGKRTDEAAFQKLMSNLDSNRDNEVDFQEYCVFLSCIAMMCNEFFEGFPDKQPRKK
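Material: S100A4 monomer protein / Buffer or medium: 50 mM HEPES pH 7.2, 10 mM CaCl2, 100 mM KCl / Times: 5 min incubation before reading / Benchmarks: neutral control DMSO, positive control TFP / Reagent: labelled myosin peptide probe, 5 nM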
PfHsp90 set2: growth inhibition of PfHsp90-expressing yeast, primary screen, antimalarial PfHsp90 inhibitor project, S. cerevisiae, BacTiter-Glo luminescence, single point, set 2; BacTiter-Glo ATP, 48 h; yeast lacking PDR1 and PDR3 efflux regulators; inhibition, % at 9.4 µM; hit rate 0.32% among 310,000;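 active = every replicate shows inhibition above about 80%, whatever the replicate mean, limit read from the data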;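 also: 0% = DMSO neutral controls and 100% = 20 µM radicicol positive controls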
Ecoli rRNA inh: reduced GFP signal of wild-type E. coli, primary screen, bacterial rRNA inhibitor project, GFP/RFP fluorescence, OD600, single point; hit rate 1.6% among 350,000; GFP signal change (wild-type ribosome), % (no concentration beside the values); E. coli WT GFP vs humanized-ribosome RFP mutants, 24 h; active compounds read low; DMSO median 0, no signal -100; AID 720706, 2013;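 active = significant combined selectivity score with lowered wild-type GFP, culture density cut under 30%, mutant RFP and density less affected; inactive = any of these conditions unmet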
MLL AF4-AF9 inh: inhibitors of AF4 peptide binding to AF9, primary screen, biochemical, AlphaScreen, biotin-AF4 peptide, FLAG-AF9, single point; Protein AF-9 (Homo sapiens), P42568; inhibition, % at 10 µM; hit rate 0.47% among 350,000; AID 651704, 2012;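 active = every replicate reaching a set inhibition limit, whatever the replicate mean, cut at about 25% in these data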;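 also: 0% = plate neutral control median and 100% = total signal loss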
Target sequence (P42568 whole entry, looked up): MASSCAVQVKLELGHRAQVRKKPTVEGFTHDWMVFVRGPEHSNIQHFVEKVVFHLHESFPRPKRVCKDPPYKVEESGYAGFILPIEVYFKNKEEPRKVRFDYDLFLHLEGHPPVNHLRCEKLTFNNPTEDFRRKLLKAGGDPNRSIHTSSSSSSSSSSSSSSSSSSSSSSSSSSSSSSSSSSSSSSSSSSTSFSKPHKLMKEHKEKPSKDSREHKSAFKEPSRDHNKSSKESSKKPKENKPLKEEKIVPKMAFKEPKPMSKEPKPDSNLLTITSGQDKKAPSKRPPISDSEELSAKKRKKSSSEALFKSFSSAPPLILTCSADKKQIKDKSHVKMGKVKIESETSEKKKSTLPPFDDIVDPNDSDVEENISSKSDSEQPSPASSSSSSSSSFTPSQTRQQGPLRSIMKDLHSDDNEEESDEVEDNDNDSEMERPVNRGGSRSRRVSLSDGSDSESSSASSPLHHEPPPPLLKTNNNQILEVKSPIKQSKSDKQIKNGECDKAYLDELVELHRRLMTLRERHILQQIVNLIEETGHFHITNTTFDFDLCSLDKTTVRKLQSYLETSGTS
Cneo AK release: Cryptococcus neoformans cell lysis inducers, primary screen, AK release luminescence, single concentration | C. neoformans lysis, adenylate kinase release luminescence, 4 h; normalised: neutral wells 0, clomiphene wells 100 | lysis activity, % at 15 µM | hit rate 0.2% among 360,000;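 active = mean lysis activity across replicates of at least 80%, whatever share of replicates individually reach that level; inactive = mean lysis activity below 80%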
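Test system: log-phase Cryptococcus neoformans yeast cells; Quantity: yeast cell density of 5 × 10^6 cells/mL; Buffer or medium: YPD; Doses: single compound concentration per well; Timing: 4 h at 37 °C static, read 1 h later; Measured by: AK luminescence; Read-out basis: lysis from increased AK signal; Control set: Clomiphene as positive control.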
An asterisk follows results filed as active; ? = inconclusive; . = no result given.

SMILES	DENV2 CPE	S100A4 MyoIIA	PfHsp90 set2	Ecoli rRNA inh	MLL AF4-AF9 inh	Cneo AK release
CCONc1ncnc2nonc12	0.1	-1.9	3.1	9.4	-2.7	-0.3
Cc1ccc(-n2nnnc2C(Cl)(Cl)c2nnnn2-c2ccc(C)cc2)cc1	-3.3	1.2	128.4*	22.2	10.0	.
O=C(CCCN1C(=O)/C(=C\c2ccccc2)SC1=S)Nc1ccc(O)cc1C(=O)O	-3.9	-0.4	22.3	-20.7*	1.1	2.5
Cc1cccc(NC(=O)NCc2ccc3c(c2)cc(C)n3C)c1	9.3	26.3	5.8	-20.6	8.7	2.7
C[C@@H](NC(=O)[C@@H]1[C@@H](CO)[C@@H]2Cn3c(ccc(-c4ccccc4)c3=O)[C@@H]2N1C)c1ccccc1	-3.3	-4.2	.	-1.6	-1.6	-3.5
CC(=O)Nc1ccc(C(=O)Nc2cc(C(F)(F)F)ccc2-n2cnc3ccccc32)cc1	.	.	12.1	.	.	.
COc1ccc(S(=O)(=O)Nc2ccc3c(c2)C(=O)N([C@H](C)CO)C[C@@H](C)[C@@H](CN(C)S(=O)(=O)c2cn(C)cn2)OCCCC[C@H](C)O3)cc1	53.2*	4.4	.	-3.4	0.1	0.8
COc1ccccc1C(=O)NCCC(=O)N1CCN(C(C)=O)CC1	49.8*	-3.7	-1.4	8.8	2.1	.
COc1ccc(C#Cc2ccc([C@@H]3[C@@H](CO)N4CCCCN(Cc5ccccc5F)C[C@H]34)cc2)cc1	-33.9	-2.5	.	-59.6	29.2*	6.5
CCc1sc(N2[C@H](C#N)[C@H](c3ccccc3-c3ccccc3)[C@H]2CO)nc1C	76.5*	64.9	.	5.3	-0.8	.
O=C(O)CC(CC(=O)Nc1ccc(N2CCOCC2)cc1)c1ccccc1 (configuration not stated)	-2.1	1.9	0.4	4.4	-0.2	0.8
C[C@H](CO)N1C[C@H](C)[C@H](CN(C)C(=O)NC2CCCCC2)Oc2ccc(NC(=O)Cc3ccccc3)cc2C1=O	33.2*	4.3	.	-2.2	-2.0	9.8
COCC(=O)Nc1ccc2c(c1)OC[C@@H](C)N(C(=O)NC(C)C)C[C@@H](C)[C@H](OC)CN(C)C2=O	0.9	-3.5	.	1.2	-10.1	-5.4
COc1cccc(/C=C/C(=O)Nc2ccc3nc4n(c(=O)c3c2)CCCC4)c1OC	?	-2.8	2.3	-22.7*	0.7	.
C=C(C)C(=O)Nc1cccc(C2=NOC3(C2)C[C@@H](C(N)=O)N(C(=O)/C(C)=C/C)C3)c1 (some centres not stated)	0.2	-2.3	7.3	2.7	-69.1	3.8
COc1cccc(S(=O)(=O)Nc2ccc3c(c2)[C@H]2C[C@H](CC(=O)NCCc4ccccc4)O[C@H](CO)[C@H]2O3)c1	15.9	-5.8	.	-3.5	-2.4	-4.5
COc1ccc(NC(=O)N(C)C[C@@H]2Oc3ccc(NC(=O)NC4CCCCC4)cc3C(=O)N([C@@H](C)CO)C[C@@H]2C)cc1	-2.6	0.9	.	-2.0	-6.3	-4.2
O=C(CCCn1c(=S)[nH]c2ccsc2c1=O)Nc1ccc(F)cc1	-9.9	-1.0	.	-0.1	-2.6	0.1
CNc1cc(-c2ccc(O)cc2C)ncn1	28.7*	3.4	.	7.3	2.4	-1.7
Cc1noc(C)c1NC(=O)Nc1cccc2c1O[C@H](CN(C)S(=O)(=O)c1ccc(F)cc1)[C@@H](C)CN([C@@H](C)CO)C2=O	32.5*	-0.3	.	-0.7	-1.2	-6.8
O=C(CCCN1C(=O)/C(=C\c2ccccc2)SC1=S)N1CCOCC1	-6.2	-0.1	.	-21.1*	16.5	-0.1
C[C@H]1CN([C@@H](C)CO)C(=O)c2cccc(NC(=O)Nc3ccc(F)cc3)c2O[C@H]1CN(C)CC1CCCCC1	-7.3	-7.1	.	0.5	0.9	-7.6
Cn1c2ccccc2c2cc([N+](=O)[O-])ccc21	5.1	-0.8	-26.4	8.2	0.4	.
CCOC(=O)c1c(NC(=O)CN2CCCCC2)sc2c1CCN(C(=O)OCC)C2	-4.2	1.6	-13.1	-38.3*	10.8	.
COc1ccc(CN(C)C[C@H]2OCCCC[C@@H](C)Oc3ccc(NS(=O)(=O)c4cn(C)cn4)cc3C(=O)N([C@H](C)CO)C[C@@H]2C)cc1	52.5*	-25.3	.	0.4	-9.2	-6.6
SMILES	DENV2 CPE	S100A4 MyoIIA	PfHsp90 set2	Ecoli rRNA inh	MLL AF4-AF9 inh	Cneo AK release
COCC(=O)N1CC2(C1)CN(C(=O)NC1CCCC1)[C@H](CO)c1c2c2ccc(OC)cc2n1C	68.5*	-0.9	.	0.8	-1.1	.
Cc1cc(Cl)ccc1OC(C)C(=O)OCC(=O)c1ccc[nH]1 (configuration not stated)	-5.3	2.2	8.2	1.1	-1.1	0.2
CO[C@@H]1CN(C)C(=O)c2cc(NS(=O)(=O)c3cccc(C)c3)ccc2OC[C@H](C)NC[C@H]1C	-1.4	-20.0	.	1.9	-3.4	0.0
CNC(=S)NNC(=O)CSCc1c(Cl)cccc1Cl	3.6	-2.0	-25.1	-20.7*	-0.4	-1.5
COc1ccc(C(C[N+](=O)[O-])c2c(C)[nH]n(-c3ccccc3)c2=O)cc1 (configuration not stated)	-13.2	-4.0	116.7*	4.8	0.2	-4.0
Cc1ccc(S(=O)(=O)N(C)C[C@@H]2OCCCC[C@H](C)Oc3ccc(NC(=O)NC(C)C)cc3C(=O)N([C@@H](C)CO)C[C@@H]2C)cc1	6.4	3.8	.	-1.3	5.7	0.4
O=C(C[C@@H]1C[C@H]2c3cc(NC(=O)c4cccnc4)ccc3O[C@H]2[C@@H](CO)O1)NCCc1ccccc1	5.0	-35.1	.	3.5	-0.2	10.9
C[C@@H]1CN([C@H](C)CO)C(=O)c2cc(NS(C)(=O)=O)ccc2O[C@@H](C)CCCCO[C@@H]1CN(C)S(=O)(=O)c1cn(C)cn1	0.4	0.5	.	-0.1	-6.4	0.5
